Laboratory results: ChEMBL document CHEMBL1146216, “Synthesis and biological activity of a gemcitabine phosphoramidate prodrug” (J Med Chem, 2007)
pIC50: −log10 of the molar value.

Key:
[1] = test system: A549; test: Growth inhibition of A549 cells by SRB assay; assay type: functional, cell-based; details: Homo sapiens
How it was run: (§1)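 Cells seeded at 5000/well and exposed to a range of drug concentrations for 72 h at 37 °C, 5% CO2, then read by SRB. A2780 and its dCK-deficient variant AG6000 were grown in DMEM; A549, H292 and H460 in RPMI; both media had 10% FCS and 20 mM HEPES. OD was read at 540 or 492 nm. Relative growth = (ODtreated − ODzero)/(ODcontrol − ODzero) × 100%, with ODzero taken at drug addition.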

[2] = Growth inhibition of H292 cells by SRB assay; assay type: functional, cell-based; details: Homo sapiens, NCI-H292; how it was run: as §1
[3] = test system: NCI-H460; test: Growth inhibition of H460 cells by SRB assay; assay type: functional, cell-based; details: Homo sapiens; how it was run: as §1
[4] = test system: 786-0; test: Growth inhibition in 786-0 cells; assay type: functional; details: Homo sapiens
[5] = test system: NCI-H460; test: Ratio of growth inhibition of H460 cells by drug to 2'-2'-difluorodeoxycytidine; assay type: functional, Homo sapiens
[6] = test system: SW1573; test: Ratio of growth inhibition of SW1573 cells by drug to 2'-2'-difluorodeoxycytidine; assay type: functional, Homo sapiens
[7] = test system: A2780; test: Ratio of growth inhibition of A2780 cells by drug to 2'-2'-difluorodeoxycytidine; assay type: functional, Homo sapiens
[8] = test system: CCRF-CEM; test: Ratio of growth inhibition of CEM cells by drug to 2'-2'-difluorodeoxycytidine; assay type: functional, Homo sapiens
[9] = test system: CCRF-CEM; test: Ratio of growth inhibition of dCK deficient CEM cells by drug to 2'-2'-difluorodeoxycytidine; assay type: functional, Homo sapiens
[10] = Ratio of growth inhibition of AG6000 cells by drug to 2'-2'-difluorodeoxycytidine; assay type: functional, Homo sapiens
[11] = test system: SW1573; test: Growth inhibition of SW1573 cells by SRB assay; assay type: functional, cell-based; details: Homo sapiens
How it was run: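 SW1573 NSCLC cells grown in DMEM with 10% FCS and 20 mM HEPES at 37 °C, 5% CO2. Seeded at 5000 cells/well and exposed to a range of drug concentrations for 72 h, then SRB assay. OD read at 540 or 492 nm. Relative growth = (ODtreated − ODzero)/(ODcontrol − ODzero) × 100%, with ODzero taken at drug addition.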

[12] = test system: A2780; test: Growth inhibition of A2780 cells by SRB assay; assay type: functional, cell-based; details: Homo sapiens; how it was run: as §1
[13] = Growth inhibition of AG6000 cells by SRB assay; assay type: functional, cell-based; details: Homo sapiens; how it was run: as §1
[14] = test system: A549; test: Growth inhibition of A549 cells by SRB assay in presence of dipyridamole; assay type: functional, cell-based; details: Homo sapiens
How it was run: (§2)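 SRB growth assay run with the nucleoside transport inhibitor dipyridamole at 1 µM final. Cells were seeded at 5000/well and exposed to a range of drug concentrations for 72 h at 37 °C, 5% CO2. Media: DMEM for A2780 and the dCK-deficient AG6000; RPMI for A549, H292 and H460; each with 10% FCS and 20 mM HEPES. Relative growth was calculated against ODzero and untreated controls.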

[15] = Growth inhibition of H292 cells by SRB assay in presence of dipyridamole; assay type: functional, cell-based; details: Homo sapiens, NCI-H292; how it was run: as §2
[16] = test system: NCI-H460; test: Growth inhibition of H460 cells by SRB assay in presence of dipyridamole; assay type: functional, cell-based; details: Homo sapiens; how it was run: as §2
[17] = test system: SW1573; test: Growth inhibition of SW1573 cells by SRB assay in presence of dipyridamole; assay type: functional, cell-based; details: Homo sapiens
How it was run: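 SW1573 cells cultured in DMEM, 10% FCS, 20 mM HEPES, 37 °C, 5% CO2. Plated at 5000 cells/well and given graded drug concentrations with the nucleoside transport inhibitor dipyridamole at 1 µM final, for 72 h. SRB read-out at OD 540 or 492 nm. Growth is expressed relative to time-zero and untreated wells.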

[18] = test system: A2780; test: Growth inhibition of A2780 cells by SRB assay in presence of dipyridamole; assay type: functional, cell-based; details: Homo sapiens; how it was run: as §2
[19] = Growth inhibition of AG6000 cells by SRB assay in presence of dipyridamole; assay type: functional, cell-based; details: Homo sapiens; how it was run: as §2
[20] = test system: A549; test: Ratio of growth inhibition of A549 cells by drug to 2'-2'-difluorodeoxycytidine; assay type: functional, Homo sapiens
[21] = Ratio of growth inhibition of H292 cells by drug to 2'-2'-difluorodeoxycytidine; assay type: functional, Homo sapiens
[22] = test system: A498; test: Growth inhibition in A498 cells; assay type: functional; details: Homo sapiens
[23] = test system: A549; test: Growth inhibition in A549 cells; assay type: functional; details: Homo sapiens
[24] = test system: ACHN; test: Growth inhibition in ACHN cells; assay type: functional; details: Homo sapiens
[25] = test system: BT-549; test: Growth inhibition in BT549 cells; assay type: functional; details: Homo sapiens
[26] = test system: CAKI-1; test: Growth inhibition in CAKI1 cells; assay type: functional; details: Homo sapiens
[27] = test system: COLO 205; test: Growth inhibition in COLO 205 cells; assay type: functional; details: Homo sapiens
[28] = test system: DU-145; test: Growth inhibition in DU145 cells; assay type: functional; details: Homo sapiens
[29] = test system: EKVX; test: Growth inhibition in EKVX cells; assay type: functional; details: Homo sapiens
[30] = test system: HCT-116; test: Growth inhibition in HCT116 cells; assay type: functional; details: Homo sapiens
[31] = test system: HCT-15; test: Growth inhibition in HCT15 cells; assay type: functional; details: Homo sapiens
[32] = test system: HOP-62; test: Growth inhibition in HOP62 cells; assay type: functional; details: Homo sapiens
[33] = test system: HOP-92; test: Growth inhibition in HOP92 cells; assay type: functional; details: Homo sapiens
[34] = Growth inhibition in HS 578T cells; assay type: functional; details: Homo sapiens
[35] = test system: HT-29; test: Growth inhibition in HT29 cells; assay type: functional; details: Homo sapiens
[36] = test system: IGROV-1; test: Growth inhibition in IGROV1 cells; assay type: functional; details: Homo sapiens
[37] = test system: K562; test: Growth inhibition of K562 cells; assay type: functional; details: Homo sapiens
[38] = test system: KM12; test: Growth inhibition of KM12 cells; assay type: functional; details: Homo sapiens
[39] = test system: LOX IMVI; test: Growth inhibition of LOX IMVI cells; assay type: functional; details: Homo sapiens
[40] = test system: M14; test: Growth inhibition of M14 cells; assay type: functional; details: Homo sapiens
[41] = test system: MCF7; test: Growth inhibition of MCF7 cells; assay type: functional; details: Homo sapiens
[42] = test system: MDA-MB-231; test: Growth inhibition of MDA-MB-231 cells; assay type: functional; details: Homo sapiens
[43] = test system: MDA-MB-435; test: Growth inhibition of MDA-MB-435 cells; assay type: functional; details: Homo sapiens
[44] = test system: MOLT-4; test: Growth inhibition of MOLT4 cells; assay type: functional; details: Homo sapiens
[45] = test system: NCI/ADR-RES; test: Growth inhibition of NCI/ADR-RES cells; assay type: functional; details: Homo sapiens
[46] = test system: NCI-H226; test: Growth inhibition of NCI-H226 cells; assay type: functional; details: Homo sapiens
[47] = test system: NCI-H23; test: Growth inhibition of NCI-H23 cells; assay type: functional; details: Homo sapiens
[48] = test system: NCI-H322M; test: Growth inhibition of NCI-H322M cells; assay type: functional; details: Homo sapiens
[49] = test system: NCI-H460; test: Growth inhibition of NCI-H460 cells; assay type: functional; details: Homo sapiens
[50] = test system: NCI-H522; test: Growth inhibition of NCI-H522 cells; assay type: functional; details: Homo sapiens
[51] = test system: OVCAR-3; test: Growth inhibition of OVCAR-3 cells; assay type: functional; details: Homo sapiens
[52] = test system: OVCAR-5; test: Growth inhibition of OVCAR5 cells; assay type: functional; details: Homo sapiens
[53] = test system: OVCAR-8; test: Growth inhibition of OVCAR8 cells; assay type: functional; details: Homo sapiens
[54] = test system: PC-3; test: Growth inhibition of PC3 cells; assay type: functional; details: Homo sapiens
[55] = test system: SF-268; test: Growth inhibition of SF268 cells; assay type: functional; details: Homo sapiens
[56] = test system: SF-295; test: Growth inhibition of SF295 cells; assay type: functional; details: Homo sapiens
[57] = test system: SF-539; test: Growth inhibition of SF539 cells; assay type: functional; details: Homo sapiens
[58] = test system: SK-MEL-2; test: Growth inhibition of SK-MEL-2 cells; assay type: functional; details: Homo sapiens
[59] = test system: SK-MEL-28; test: Growth inhibition of SK-MEL-28 cells; assay type: functional; details: Homo sapiens
[60] = test system: SK-MEL-5; test: Growth inhibition of SK-MEL-5 cells; assay type: functional; details: Homo sapiens
[61] = test system: SK-OV-3; test: Growth inhibition of SKOV3 cells; assay type: functional; details: Homo sapiens
[62] = test system: SN12C; test: Growth inhibition of SN12C cells; assay type: functional; details: Homo sapiens
[63] = test system: SNB-19; test: Growth inhibition of SNB19 cells; assay type: functional; details: Homo sapiens
[64] = test system: SNB-75; test: Growth inhibition of SNB75 cells; assay type: functional; details: Homo sapiens
[65] = test system: SW-620; test: Growth inhibition of SW620 cells; assay type: functional; details: Homo sapiens
[66] = test system: TK-10; test: Growth inhibition of TK10 cells; assay type: functional; details: Homo sapiens
[67] = test system: U-251; test: Growth inhibition of U251 cells; assay type: functional; details: Homo sapiens
[68] = test system: UACC-257; test: Growth inhibition of UACC257 cells; assay type: functional; details: Homo sapiens
[69] = test system: UACC-62; test: Growth inhibition of UACC62 cells; assay type: functional; details: Homo sapiens
[70] = test system: UO-31; test: Growth inhibition of UO31 cells; assay type: functional; details: Homo sapiens
[71] = test system: CCRF-CEM; test: Growth inhibition of CEM cells by MTT assay; details: Homo sapiens
[72] = test system: CCRF-CEM; test: Growth inhibition of dCK deficient CEM cells by MTT assay; details: Homo sapiens
[73] = test system: CCRF-CEM; test: Growth inhibition of CEM cells by MTT assay in presence of dipyridamole; details: Homo sapiens
[74] = test system: CCRF-CEM; test: Growth inhibition of dCK deficient CEM cells by MTT assay in presence of dipyridamole; details: Homo sapiens

SMILES: CN(CCCCCl)P(=O)(OCc1ccc([N+](=O)[O-])o1)OC[C@H]1O[C@@H](n2ccc(N)nc2=O)C(F)(F)[C@@H]1O (some centres undefined)
- pIC50 [1]: 7.10
- pIC50 [2]: 7.43
- pIC50 [3]: 7.11
- GI50 [4]: 62 nM
- Ratio IC50 [5]: 7.7
- Ratio IC50 [6]: 5.8
- Ratio IC50 [7]: 5.3
- Ratio IC50 [8]: 15
- Ratio IC50 [9]: 0.26
- Ratio IC50 [10]: 0.25
- pIC50 [11]: 7.04
- pIC50 [12]: 8.10
- pIC50 [13]: 5.30
- pIC50 [14]: < 6.30
- pIC50 [15]: 6.48
- pIC50 [16]: < 6.30
- pIC50 [17]: < 6.30
- pIC50 [18]: 6.40
- pIC50 [19]: 5.22
- Ratio IC50 [20]: 5.6
- Ratio IC50 [21]: 2.8
- GI50 [22]: 5.8 µM
- GI50 [23]: 730 nM
- GI50 [24]: 38 nM
- GI50 [25]: 1600 nM
- GI50 [26]: 220 nM
- GI50 [27]: 7.5 µM
- GI50 [28]: 190 nM
- GI50 [29]: 2500 nM
- GI50 [30]: 1100 nM
- GI50 [31]: 54 µM
- GI50 [32]: 500 nM
- GI50 [33]: 150 nM
- GI50 [34]: 46 µM
- GI50 [35]: 30 µM
- GI50 [36]: 14 µM
- GI50 [37]: 13 µM
- GI50 [38]: 15 µM
- GI50 [39]: 760 nM
- GI50 [40]: 54 nM
- GI50 [41]: 450 nM
- GI50 [42]: 25 µM
- GI50 [43]: 470 nM
- GI50 [44]: 770 nM
- GI50 [45]: 230 nM
- GI50 [46]: 16 µM
- GI50 [47]: 74 nM
- GI50 [48]: 3.5 µM
- GI50 [49]: 300 nM
- GI50 [50]: 15 µM
- GI50 [51]: 3.2 µM
- GI50 [52]: 1900 nM
- GI50 [53]: 110 nM
- GI50 [54]: 1800 nM
- GI50 [55]: 260 nM
- GI50 [56]: 880 nM
- GI50 [57]: 42 nM
- GI50 [58]: 80 µM
- GI50 [59]: 20 µM
- GI50 [60]: 3.2 µM
- GI50 [61]: 2200 nM
- GI50 [62]: 490 nM
- GI50 [63]: 260 nM
- GI50 [64]: 13 µM
- GI50 [65]: 38 µM
- GI50 [66]: 1500 nM
- GI50 [67]: 780 nM
- GI50 [68]: 17 µM
- GI50 [69]: 1100 nM
- GI50 [70]: 400 nM
- pIC50 [71]: 5.70
- pIC50 [72]: 4.89
- pIC50 [73]: 5.40
- pIC50 [74]: 4.77
